Data reported in ChEMBL document CHEMBL4428117, “Discovery of novel free fatty acid receptor 1 agonists bearing triazole core via click chemistry” (Bioorg Med Chem, 2016).

Experiments:
[1] = molecular target: Free fatty acid receptor 1 (Homo sapiens) (UniProt O14842); test: Agonist activity at human FFA1 receptor expressed in CHO cells assessed as intracellular calcium influx at 100 nM measured for 90 sec by Fluo-4-AM dye based FLIPR assay relative to control; assay type: functional, cell-based
Free fatty acid receptor 1 (Homo sapiens), sequence (O14842 whole entry): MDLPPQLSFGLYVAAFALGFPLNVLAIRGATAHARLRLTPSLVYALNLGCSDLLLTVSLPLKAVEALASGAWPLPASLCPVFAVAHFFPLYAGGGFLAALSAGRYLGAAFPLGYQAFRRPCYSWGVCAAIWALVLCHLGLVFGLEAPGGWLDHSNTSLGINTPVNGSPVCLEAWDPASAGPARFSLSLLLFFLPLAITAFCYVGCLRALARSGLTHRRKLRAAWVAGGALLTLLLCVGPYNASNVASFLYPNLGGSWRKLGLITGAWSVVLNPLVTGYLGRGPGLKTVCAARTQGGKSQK
Method in brief: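 CHO cells stably expressing human FFA1 (NM_005303), 15 K cells/well, grown 12 h at 37 °C in 5% CO2, then HBSS wash. Ca2+ signal read by FLIPR for 90 s after addition. Activity = (test − vehicle)/(10 µM γ-linolenic acid − vehicle) × 100; mean of three independent experiments.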

[2] = 1-octanol-phosphate buffer distribution coefficient, log D of compound at 100 uM at pH 7.4 after 24 hrs by HPLC based shake flask method; assay type: physicochemical
Method in brief: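 Final concentration 100 µM, diluted from 10 mM DMSO stock, in 1:1 0.01 M phosphate buffer pH 7.4 and 1-octanol. Shaken 700 rpm for 24 h, then 1 h phase separation. Octanol phase diluted ×10 before HPLC, buffer phase injected directly, each in duplicate. LogD = octanol/buffer peak area at 254 nm, corrected with two calibration points; three independent experiments.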

Mus musculus [3] = test: Hypoglycemic effect in normal ICR mouse assessed as decrease in blood glucose AUC (0 to 2 hrs) at 50 mg/kg, po administered as single dose 30 mins prior to glucose challenge by OGTT relative to control; assay type: functional; design: scale not given: the % may be the effect or the level left
Method in brief: (§1)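 Ten-week-old male ICR mice, fasted 12 h, randomized n = 6 per group. Single oral dose in 0.5% CMC given 30 min before oral glucose 3 g/kg. Tail-vein blood glucose measured by test strips at −30, 0, 15, 30, 45, 60 and 120 min; AUC0-2h calculated; mean ± SEM, Student's t-test vs vehicle.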

Mus musculus [4] = test: Hypoglycemic effect in normal ICR mouse assessed as decrease in plasma glucose level at 50 mg/kg, po administered as single dose 30 mins prior to glucose challenge by OGTT relative to control; assay type: functional, organism-based; settings: TDE = time-dependent effect; method in brief: as §1
Mus musculus [5] = test: Hypoglycemic effect in fasting STZ-induced type-2 diabetic C57BL/6 mouse assessed as decrease in blood glucose AUC (0 to 2 hrs) at 50 mg/kg, po administered as single dose 30 mins prior to glucose challenge by OGTT relative to control; assay type: functional; design: scale not given: the % may be the effect or the level left
Method in brief: (§2)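 Male C57BL/6 mice on high-fat diet (45% kcal fat) for 4 weeks, then STZ 80 mg/kg i.p., then high-fat diet another 4 weeks. Fasting glucose ≥11.1 mmol/L taken as diabetic. Fasted 12 h, n = 6 per group. Oral dose in 0.5% CMC 30 min before oral glucose 2 g/kg. Tail-vein glucose by test strips at −30, 0, 15, 30, 45, 60 and 120 min; AUC0-2h; mean ± SEM.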

Mus musculus [6] = test: Hypoglycemic effect in fasting STZ-induced type-2 diabetic C57BL/6 mouse assessed as decrease in blood glucose AUC (0 to 2 hrs) at 20 mg/kg, po administered as single dose 30 mins prior to glucose challenge measured by OGTT relative to control; assay type: functional; design: scale not given: the % may be the effect or the level left; method in brief: as §2

Q: For O=C(O)COc1ccc(OCc2cn(-c3c(Cl)cccc3Cl)nn2)cc1F, which Activity [1] is on record?
A: Its Activity is 29.7%.

Q: What about the logD at 24 h, 100 µM [2] of the same compound?
A: The logD at 24 h, 100 µM was 2.16.

Q: What about the Activity (Mus musculus [3]) of the same compound?
A: The Activity was 17.7%.

Q: And the Activity (Mus musculus [4])?
A: The Activity was “Tde”.

Q: For O=C(O)COc1ccc(OCc2cn(-c3ccc(Cl)cc3)nn2)cc1, which Activity [1] is on record?
A: Its Activity is 19.4%.

Q: What does the source list for Cc1ccc(-n2cc(COc3ccc(OCC(=O)O)cc3)nn2)cc1?
A: Activity [1]: 16.4%; logD at 24 h, 100 µM [2]: 0.89

Q: Which Activity [1] does the source give for O=C(O)COc1ccc(OCc2cn(-c3ccccc3)nn2)cc1F here?
A: The Activity was 5.83%.

Q: What about the logD at 24 h, 100 µM [2] of the same compound?
A: The logD at 24 h, 100 µM was -0.23.

Q: Which Activity [1] does the source give for O=C(O)COc1ccc(OCc2cn(-c3ccc(Cl)cc3)nn2)cc1F here?
A: The Activity was 26.1%.

Q: What about the logD at 24 h, 100 µM [2] of the same compound?
A: Its logD at 24 h, 100 µM is 1.37.

Q: What about the Activity (Mus musculus [4]) of the same compound?
A: The Activity was “Tde”.

Q: Which Activity [1] does the source give for O=C(O)COc1ccc(OCc2cn(-c3ccc(F)cc3)nn2)cc1 here?
A: Its Activity is 13.8%.

Q: What does the source list for COc1cccc(-n2cc(COc3ccc(OCC(=O)O)c(F)c3)nn2)c1?
A: Activity [1]: 24.4%; logD at 24 h, 100 µM [2]: 0.52; Activity (Mus musculus [4]): Tde

Q: Which Activity [1] does the source give for CC(C)(C)c1ccc(-n2cc(COc3ccc(OCC(=O)O)c(F)c3)nn2)cc1 here?
A: Its Activity is 4.53%.

Q: For Cc1ccc(Cl)cc1-n1cc(COc2ccc(OCC(=O)O)c(F)c2)nn1, which Activity [1] is on record?
A: Its Activity is 36.1%.

Q: And the logD at 24 h, 100 µM [2]?
A: Its logD at 24 h, 100 µM is 1.95.

Q: What about the Activity (Mus musculus [3]) of the same compound?
A: Its Activity is 21.4%.

Q: What about the Activity (Mus musculus [5]) of the same compound?
A: The Activity was 14.2%.

Q: And the Activity (Mus musculus [4])?
A: Its Activity is “Tde”.

Q: For O=C(O)CC1COc2cc(OCc3cn(-c4ccc(OCc5ccccc5)cc4)nn3)ccc21 (stereo unspecified), which Activity [1] is on record?
A: Its Activity is 3.67%.

Q: Which Activity [1] does the source give for O=C(O)COc1ccc(OCc2cn(-c3ccccc3)nn2)cc1 here?
A: Its Activity is 0.64%.

Q: With O=C(O)CC1COc2cc(OCc3cn(-c4ccccc4)nn3)ccc21 (stereo unspecified) as the compound, how does the Activity [1] read?
A: Its Activity is 0.76%.

Q: With O=C(O)COc1ccc(OCc2cn(-c3ccccc3Cl)nn2)cc1F as the compound, how does the Activity [1] read?
A: Its Activity is 11.3%.

Q: For O=C(O)COc1ccc(OCc2cn(-c3cccc(Cl)c3)nn2)cc1F, which Activity [1] is on record?
A: Its Activity is 22.7%.

Q: Which Activity [1] does the source give for Cc1cccc(-n2cc(COc3ccc(OCC(=O)O)cc3)nn2)c1 here?
A: The Activity was 11.8%.

Q: Which Activity [1] does the source give for O=C(O)CC1COc2cc(OCc3cn(-c4cccc(Cl)c4)nn3)ccc21 (stereo unspecified) here?
A: Its Activity is 22.8%.

Q: And the logD at 24 h, 100 µM [2]?
A: Its logD at 24 h, 100 µM is 1.09.

Q: Which results are given for Cc1ccc(Cl)cc1-n1cc(COc2ccc3c(c2)OCC3CC(=O)O)nn1 (stereo unspecified)?
A: Activity [1]: 33.8%; logD at 24 h, 100 µM [2]: 2.08; Activity (Mus musculus [3]): 16.8%; Activity (Mus musculus [4]): Tde

Q: With COc1ccccc1-n1cc(COc2ccc(OCC(=O)O)c(F)c2)nn1 as the compound, how does the Activity [1] read?
A: The Activity was 14.6%.

Q: What does the source list for O=C(O)CC1COc2cc(OCc3cn(-c4c(Cl)cccc4Cl)nn3)ccc21 (stereo unspecified)?
A: Activity [1]: 21.7%; logD at 24 h, 100 µM [2]: 1.96

Q: For O=C(O)CC1COc2cc(OCc3cn(-c4ccc(Cl)cc4)nn3)ccc21 (stereo unspecified), which Activity [1] is on record?
A: The Activity was 24.7%.

Q: And the Activity (Mus musculus [4])?
A: The Activity was “Tde”.

Q: With O=C(O)CC1COc2cc(OCc3cn(-c4ccccc4F)nn3)ccc21 (stereo unspecified) as the compound, how does the Activity [1] read?
A: Its Activity is 6.69%.

Q: With O=C(O)COc1ccc(OCc2cn(-c3ccc(F)cc3)nn2)cc1F as the compound, how does the Activity [1] read?
A: Its Activity is 20.4%.

Q: And the logD at 24 h, 100 µM [2]?
A: Its logD at 24 h, 100 µM is 0.92.

Q: With O=C(O)CC1COc2cc(OCc3cn(-c4ccccc4Cl)nn3)ccc21 (stereo unspecified) as the compound, how does the Activity [1] read?
A: Its Activity is 9.34%.

Q: With Cc1cc(OCCCS(C)(=O)=O)cc(C)c1-c1cccc(COc2ccc3c(c2)OC[C@H]3CC(=O)O)c1 [FASIGLIFAM] as the compound, how does the Activity (Mus musculus [6]) read?
A: The Activity was 32.5%.

Q: With CCOc1ccc(-n2cc(COc3ccc(OCC(=O)O)c(F)c3)nn2)cc1 as the compound, how does the Activity [1] read?
A: Its Activity is 7.62%.

Q: For COc1cccc(-n2cc(COc3ccc4c(c3)OCC4CC(=O)O)nn2)c1 (stereo unspecified), which Activity [1] is on record?
A: Its Activity is 19.4%.
